Activity calls are given as the source filed them. The calls are words filed in the database; no cut-off is given here.
Tests used:
[1] = biological target: T1, Aurora kinase A (Homo sapiens) (UniProt O14965); experiment: Inhibition of Aurora A (unknown origin) at 10 uM using [33P]-ATP and 10 uM ATP after 2 hrs
T1 sequence (whole entry): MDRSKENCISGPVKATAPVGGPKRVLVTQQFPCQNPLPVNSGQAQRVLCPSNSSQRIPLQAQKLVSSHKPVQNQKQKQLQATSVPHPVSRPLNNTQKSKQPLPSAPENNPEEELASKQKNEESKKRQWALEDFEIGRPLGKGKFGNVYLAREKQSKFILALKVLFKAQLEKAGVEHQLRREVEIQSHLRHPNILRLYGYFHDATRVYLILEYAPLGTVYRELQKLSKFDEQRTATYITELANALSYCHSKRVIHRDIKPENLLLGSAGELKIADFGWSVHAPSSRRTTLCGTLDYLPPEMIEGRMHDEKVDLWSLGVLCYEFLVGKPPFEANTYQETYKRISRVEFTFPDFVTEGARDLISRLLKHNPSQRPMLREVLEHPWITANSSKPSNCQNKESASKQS

Aurora kinase B [2] = biological target: T2, Aurora kinase B (Homo sapiens, UniProt Q96GD4); experiment: Inhibition of Aurora B (unknown origin) at 10 uM using [33P]-ATP and 10 uM ATP after 2 hrs
Aurora kinase A = biological target: T3, Aurora kinase A (Homo sapiens, UniProt O14965); experiment: Inhibition of Aurora A (unknown origin) using [33P]-ATP and 10 uM ATP after 2 hrs
T3 sequence (O14965 whole entry): T1 sequence (whole entry)

Aurora kinase B [3] = biological target: T2, Aurora kinase B; experiment: Inhibition of Aurora B (unknown origin) using [33P]-ATP and 10 uM ATP after 2 hrs
[4] = system: Epidermal growth factor receptor (Homo sapiens), P00533 [L858R]; experiment: Inhibition of EGFR L858R mutant (unknown origin) at 10 uM; format: protein assay
Summary of the method: (§1)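 Single 10 µM concentration against a 40-kinase panel on the radiometric HotSpot platform. Kinase and substrate were added before ³³P-ATP started the reaction, which ran 2 h at room temperature.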

[5] = biological target: Serine/threonine-protein kinase pim-1 (Homo sapiens) (UniProt P11309); experiment: Inhibition of […] (unknown origin) at 10 uM; summary of the method: as §1
[6] = biological target: Glycogen synthase kinase-3 beta (Homo sapiens) (UniProt P49841); experiment: Inhibition of GSK3beta (unknown origin) at 10 uM; summary of the method: as §1
[7] = biological target: T1, Aurora kinase A (Homo sapiens); experiment: Inhibition of Aurora A (unknown origin) at 10 uM

T2 sequence (Q96GD4 whole entry): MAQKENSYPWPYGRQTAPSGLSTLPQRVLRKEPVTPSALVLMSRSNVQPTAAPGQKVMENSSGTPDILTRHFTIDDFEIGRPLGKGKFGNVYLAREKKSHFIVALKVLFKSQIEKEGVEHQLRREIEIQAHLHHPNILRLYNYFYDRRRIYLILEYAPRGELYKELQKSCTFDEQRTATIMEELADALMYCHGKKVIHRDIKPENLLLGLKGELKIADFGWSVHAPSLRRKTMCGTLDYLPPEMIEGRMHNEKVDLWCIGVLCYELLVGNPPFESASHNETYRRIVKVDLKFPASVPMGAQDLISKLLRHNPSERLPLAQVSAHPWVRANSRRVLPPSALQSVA
Epidermal growth factor receptor (Homo sapiens), P00533 [L858R], sequence (P00533 whole entry L858R): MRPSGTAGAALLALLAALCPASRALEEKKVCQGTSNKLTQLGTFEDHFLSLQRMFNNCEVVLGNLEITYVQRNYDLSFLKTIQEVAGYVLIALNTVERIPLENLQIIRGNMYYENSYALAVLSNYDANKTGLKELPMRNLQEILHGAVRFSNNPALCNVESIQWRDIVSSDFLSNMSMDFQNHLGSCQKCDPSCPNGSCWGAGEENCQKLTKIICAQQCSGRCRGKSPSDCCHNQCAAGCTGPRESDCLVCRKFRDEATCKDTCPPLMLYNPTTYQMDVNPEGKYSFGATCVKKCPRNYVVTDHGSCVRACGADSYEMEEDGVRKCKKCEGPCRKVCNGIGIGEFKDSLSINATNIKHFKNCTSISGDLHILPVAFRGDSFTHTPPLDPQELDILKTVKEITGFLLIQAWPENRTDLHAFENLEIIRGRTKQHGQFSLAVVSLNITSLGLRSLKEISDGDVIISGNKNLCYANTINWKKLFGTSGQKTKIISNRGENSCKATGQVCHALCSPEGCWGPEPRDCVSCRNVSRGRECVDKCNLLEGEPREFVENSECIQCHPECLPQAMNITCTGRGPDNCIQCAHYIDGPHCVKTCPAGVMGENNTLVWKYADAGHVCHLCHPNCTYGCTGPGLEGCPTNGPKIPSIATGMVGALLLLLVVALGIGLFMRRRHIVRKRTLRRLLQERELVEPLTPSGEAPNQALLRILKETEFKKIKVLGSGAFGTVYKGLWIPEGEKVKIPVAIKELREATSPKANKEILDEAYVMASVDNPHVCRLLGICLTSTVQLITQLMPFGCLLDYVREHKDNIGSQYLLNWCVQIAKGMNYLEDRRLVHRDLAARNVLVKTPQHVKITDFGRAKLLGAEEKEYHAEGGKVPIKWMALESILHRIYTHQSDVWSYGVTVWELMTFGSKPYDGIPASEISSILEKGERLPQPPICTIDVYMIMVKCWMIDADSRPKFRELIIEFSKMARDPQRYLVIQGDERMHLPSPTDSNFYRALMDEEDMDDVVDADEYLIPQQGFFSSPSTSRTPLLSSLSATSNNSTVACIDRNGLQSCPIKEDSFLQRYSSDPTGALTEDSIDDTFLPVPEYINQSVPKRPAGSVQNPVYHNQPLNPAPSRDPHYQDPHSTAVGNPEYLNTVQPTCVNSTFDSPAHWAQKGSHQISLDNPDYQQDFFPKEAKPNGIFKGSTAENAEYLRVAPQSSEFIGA
Glycogen synthase kinase-3 beta (Homo sapiens), sequence (P49841 whole entry, looked up): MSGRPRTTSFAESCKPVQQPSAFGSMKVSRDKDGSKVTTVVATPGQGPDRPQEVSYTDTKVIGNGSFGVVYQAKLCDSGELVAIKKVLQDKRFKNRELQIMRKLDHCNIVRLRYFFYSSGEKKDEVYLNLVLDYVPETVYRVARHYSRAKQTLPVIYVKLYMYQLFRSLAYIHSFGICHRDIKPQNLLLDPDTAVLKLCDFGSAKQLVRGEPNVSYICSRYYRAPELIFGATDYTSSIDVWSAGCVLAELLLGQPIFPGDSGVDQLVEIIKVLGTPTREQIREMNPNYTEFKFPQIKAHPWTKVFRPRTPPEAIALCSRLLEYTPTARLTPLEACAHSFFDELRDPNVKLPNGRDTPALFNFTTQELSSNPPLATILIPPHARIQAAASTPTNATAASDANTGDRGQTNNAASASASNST
Serine/threonine-protein kinase pim-1 (Homo sapiens), sequence (P11309 whole entry, looked up): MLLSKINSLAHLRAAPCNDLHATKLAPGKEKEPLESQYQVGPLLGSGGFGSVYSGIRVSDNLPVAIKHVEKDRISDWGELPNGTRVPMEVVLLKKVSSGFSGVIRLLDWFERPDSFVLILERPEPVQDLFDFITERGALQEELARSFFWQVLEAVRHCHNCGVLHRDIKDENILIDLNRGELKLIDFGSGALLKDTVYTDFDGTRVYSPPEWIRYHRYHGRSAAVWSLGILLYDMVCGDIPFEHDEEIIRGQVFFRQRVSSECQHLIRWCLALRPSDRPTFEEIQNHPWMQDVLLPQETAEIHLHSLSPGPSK

inhibition [1] [%]	inhibition (Aurora kinase B [2]) [%]	IC50 (Aurora kinase A) [nM]	IC50 (Aurora kinase B [3]) [nM]	inhibition [4]	inhibition [5]	inhibition [6]	inhibition [7] [%]	Compound
90.5	57.3	1820	63200					COC(=O)c1cccc(-c2cn(-c3ccc(O)c(C(=O)Nc4cccc(C(F)(F)F)c4)c3)nn2)c1
90.2	71.3	370	3580					COC(=O)c1cccc(NC(=O)c2cc(-n3cc(-c4cc(OC)cc(OC)c4)nn3)ccc2O)c1
83.3	50.3							COc1cccc(NC(=O)c2cc(-n3cc(-c4cc(OC)cc(OC)c4)nn3)ccc2O)c1
				Active	Active	Active	74.5	COc1cc(OC)cc(-c2cn(-c3ccc(O)c(C(=O)Nc4cccc(C(F)(F)F)c4)c3)nn2)c1

— ChEMBL document CHEMBL3352277, “Click approach to the discovery of 1,2,3-triazolylsalicylamides as potent Aurora kinase inhibitors” (Bioorg Med Chem, 2014)
